Assay [1] has as its target T1, Pyruvate kinase (Leishmania mexicana) (UniProt Q27686).
T1 sequence (whole entry): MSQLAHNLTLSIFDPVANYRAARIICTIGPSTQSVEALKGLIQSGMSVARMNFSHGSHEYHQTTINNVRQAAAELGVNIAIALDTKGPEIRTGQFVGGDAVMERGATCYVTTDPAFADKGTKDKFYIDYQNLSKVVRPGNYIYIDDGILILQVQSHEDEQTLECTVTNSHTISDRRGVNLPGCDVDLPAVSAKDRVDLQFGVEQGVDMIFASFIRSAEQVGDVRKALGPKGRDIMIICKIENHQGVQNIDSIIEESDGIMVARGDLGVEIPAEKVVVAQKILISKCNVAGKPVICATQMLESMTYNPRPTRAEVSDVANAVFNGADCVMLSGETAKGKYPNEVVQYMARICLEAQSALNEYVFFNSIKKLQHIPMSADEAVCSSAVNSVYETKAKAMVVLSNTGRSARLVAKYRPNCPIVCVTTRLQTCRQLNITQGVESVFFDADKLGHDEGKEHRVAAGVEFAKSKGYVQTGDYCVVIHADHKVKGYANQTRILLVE
Kind of assay: Inhibition of Leishmania mexicana pyruvate kinase assessed as enzyme residual activity at 5 mM.

The test system of assay [2] is Trypanosoma brucei. Put plainly: Antiparasitic activity against Trypanosoma brucei strain 427. Format: functional. Particulars: read-out: ED50 (the source's name). Summed up: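 Cultured bloodstream-form Trypanosoma brucei brucei strain 427 exposed to compounds in vitro; ED50 reported.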
Assay [3] addresses T2, ATP-dependent 6-phosphofructokinase (Trypanosoma brucei) (UniProt O15648).
T2 sequence (whole entry): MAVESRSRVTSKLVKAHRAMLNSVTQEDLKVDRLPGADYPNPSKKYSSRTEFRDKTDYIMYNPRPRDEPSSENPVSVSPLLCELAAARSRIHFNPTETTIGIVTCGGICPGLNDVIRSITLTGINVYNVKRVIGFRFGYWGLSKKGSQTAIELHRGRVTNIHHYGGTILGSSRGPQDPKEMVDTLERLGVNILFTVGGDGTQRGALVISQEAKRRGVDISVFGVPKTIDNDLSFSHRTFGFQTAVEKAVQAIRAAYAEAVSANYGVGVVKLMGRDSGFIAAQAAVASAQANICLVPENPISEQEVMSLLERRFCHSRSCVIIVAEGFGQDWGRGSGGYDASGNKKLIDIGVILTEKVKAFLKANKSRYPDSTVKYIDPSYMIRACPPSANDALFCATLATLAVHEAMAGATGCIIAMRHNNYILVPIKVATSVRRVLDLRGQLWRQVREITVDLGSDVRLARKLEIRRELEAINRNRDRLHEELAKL
Kind of assay: Inhibition of Trypanosoma brucei phosphofructokinase assessed as enzyme residual activity at 1 mM.

The target of assay [4] is T3, ATP-dependent 6-phosphofructokinase (Trypanosoma brucei, UniProt O15648).
T3 sequence (O15648 whole entry): T2 sequence (whole entry)
Put plainly: Inhibition of Trypanosoma brucei phosphofructokinase.

Assay [5] has as its target T2, ATP-dependent 6-phosphofructokinase (Trypanosoma brucei). Put plainly: Inhibition of Trypanosoma brucei phosphofructokinase assessed as enzyme residual activity at 5 mM.
Assay [6] has as its target T4, Pyruvate kinase (Leishmania mexicana, UniProt Q27686).
T4 sequence (Q27686 whole entry): T1 sequence (whole entry)
Kind of assay: Inhibition of Leishmania mexicana pyruvate kinase.

Structures are written as SMILES.

For orientation: IC50 means the concentration at which inhibition is half-maximal. High values mean weaker potency in that assay, low ones greater potency in that assay.

Consider `CCCCCCNC[C@H]1O[C@H](CO)[C@@H](O)[C@@H]1O`, for which the Activity in assay [1] turned out to be 40%. Further, the EC50 in assay [2] turned out to be 400 µM.
As for `O=C(NCc1ccccc1)[C@H]1O[C@H](CNCc2ccc(Cl)c(Cl)c2)[C@@H](O)[C@@H]1O`, the Activity in assay [3] stood at 4%.
Take `O=C(Nc1ccc([N+](=O)[O-])cc1)[C@H]1O[C@H](CNCc2ccc(Cl)c(Cl)c2)[C@@H](O)[C@@H]1O`: the Activity in assay [3] amounted to 0.8%.
`C=CCNC(=O)[C@H]1O[C@H](CNCc2ccc(Cl)c(Cl)c2)[C@@H](O)[C@@H]1O` had an IC50 in assay [4] of 50 µM. The Activity in assay [3] stood at 2%. For the same molecule, the EC50 in assay [2] came out at 110 µM.
For `O=C(Nc1ccccc1)[C@H]1O[C@H](CNCc2ccc(Cl)c(Cl)c2)[C@@H](O)[C@@H]1O`, the Activity in assay [3] is 5.5%.
Turning to `OC[C@H]1O[C@H](CNCc2ccc(Cl)c(Cl)c2)[C@@H](O)[C@@H]1O`, the figures for the Activity in assay [5] and in assay [1] were 5% and 43%, respectively. Moreover, it took 410 µM to reach half-maximal inhibition in assay [4] (IC50). In addition, the EC50 in assay [2] was 130 µM.
Take `OC[C@H]1O[C@H](CNC2CCCc3ccccc32)[C@@H](O)[C@@H]1O` (stereo not given in full): the Activity in assay [5] worked out at 62%; in assay [1] it was 36%. 1200 µM corresponded to half-maximal inhibition in assay [6] (IC50). Also, in assay [2], the EC50 was 830 µM.
In the case of `O=C(NC1CCCCCC1)[C@H]1O[C@H](CNCc2ccc(Cl)c(Cl)c2)[C@@H](O)[C@@H]1O`, the results for the Activity in assay [1] and in assay [3] were 88.2% and 4.7%, respectively. In addition, the IC50 in assay [4] is 80 µM. Moreover, in assay [2], the EC50 is 35 µM.
On to `O=C(NCc1ccc(Cl)c(Cl)c1)[C@H]1O[C@H](CNC2CCCCCC2)[C@@H](O)[C@@H]1O`, for which it took 49 µM to reach half-maximal inhibition in assay [4] (IC50). In addition, the Activity in assay [3] is 0.4%.
As for `O=C(Nc1cccc([N+](=O)[O-])c1)[C@H]1O[C@H](CNCc2ccc(Cl)c(Cl)c2)[C@@H](O)[C@@H]1O`, the Activity in assay [3] worked out at 1.7%.
Turning to `OC[C@H]1O[C@H](CNC2CCCCCC2)[C@@H](O)[C@@H]1O`, the figures for the Activity in assay [5] and in assay [1] were 63% and 19%, respectively. Besides, inhibition in assay [6] was half-maximal at 71 µM (IC50). In addition, the EC50 in assay [2] turned out to be 1880 µM.
In assay [4], `O=C(NCc1ccc(Cl)c(Cl)c1)[C@H]1O[C@H](CNCc2ccc(Cl)c(Cl)c2)[C@@H](O)[C@@H]1O` registered an IC50 of 23 µM. The Activity in assay [3] is 0.9%. The EC50 in assay [2] is 30 µM.

The values above are taken from ChEMBL document CHEMBL1157197, “Design, synthesis and trypanocidal activity of lead compounds based on inhibitors of parasite glycolysis” (Bioorg Med Chem, 2008).
